Counter-ions that a name gives are not always drawn.
Columns and labels:
[1] = Displacement of [3H]SCH23390 from dopamine D1-like receptor in pig striatal tissue homogenates after 30 mins by scintillation counting; format: tissue-based, Sus scrofa, Striatum
[2] = Displacement of [3H]-N-methylspiperone from dopamine D2-like receptor in pig striatal tissue homogenates after 30 mins by scintillation counting; format: tissue-based, Sus scrofa, Striatum
Outline: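 Porcine striatal membranes with 0.2 nM [3H]-N-methylspiperone plus 50 nM ketanserin to block 5-HT2A sites. Buffer 50 mM HEPES, 4 mM MgCl2, pH 7.4. Nonspecific binding defined with (+)-butaclamol. Incubated 37 °C for 30 min, then filtered and washed with ice-cold Tris/NaCl.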

D(1A) dopamine receptor [3] = molecular target: T1, D(1A) dopamine receptor (Homo sapiens, UniProt P21728); assay: Intrinsic activity at human dopamine D1 receptor expressed in HEK293 cells assessed as cAMP accumulation after 15 mins relative to dopamine; format: functional, cell-based
T1 sequence (P21728 whole entry): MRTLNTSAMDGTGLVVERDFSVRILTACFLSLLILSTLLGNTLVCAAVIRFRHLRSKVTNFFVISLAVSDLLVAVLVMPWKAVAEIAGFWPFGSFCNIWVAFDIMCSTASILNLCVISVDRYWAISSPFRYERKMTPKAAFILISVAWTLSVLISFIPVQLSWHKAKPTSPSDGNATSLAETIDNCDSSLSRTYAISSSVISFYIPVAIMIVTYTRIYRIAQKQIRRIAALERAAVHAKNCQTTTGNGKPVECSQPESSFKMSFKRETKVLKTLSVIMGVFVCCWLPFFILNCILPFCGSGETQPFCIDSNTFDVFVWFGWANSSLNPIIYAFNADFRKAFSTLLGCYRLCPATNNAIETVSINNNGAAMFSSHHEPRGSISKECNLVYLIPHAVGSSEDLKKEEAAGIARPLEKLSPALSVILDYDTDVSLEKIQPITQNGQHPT
Outline: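 HEK293 cells stably expressing hD1 (about 1800 fmol/mg) grown to 90–95% confluency. Medium replaced with 500 µM IBMX in EBSS, then drug added in duplicate for 15 min at 37 °C. Stopped with 3% trichloroacetic acid. cAMP measured by [3H]cAMP competition with bovine adrenal binding protein against a standard curve. Maximal response expressed as percent of 10 µM dopamine.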

D(1A) dopamine receptor [4] = molecular target: T1, D(1A) dopamine receptor; assay: Agonist activity at human dopamine D1 receptor expressed in HEK293 cells assessed as cAMP accumulation after 15 mins; format: functional, cell-based
Sus scrofa = organism: Sus scrofa; assay: Ratio of SKF38393 Ki to compound Ki for dopamine D1-like receptor in pig striatal tissue homogenates; format: tissue-based; conditions: Striatum

| Structure (SMILES) | Ki [1] [nM] | Ki [2] [nM] | Intrinsic activity (D(1A) dopamine receptor [3]) [%] | EC50 (D(1A) dopamine receptor [4]) [nM] | Ratio Ki (Sus scrofa) |
| --- | --- | --- | --- | --- | --- |
| Oc1cc2c(cc1O)[C@@H]1c3ccccc3CC[C@@H]1NCC2 (racemic) | 22000 | 88000 |  |  |  |
| CN1CCc2cc(Cl)c(O)cc2[C@H]2c3ccccc3CC[C@@H]21 [ECOPIPAM HYDROCHLORIDE] | 1.3 | 2010 |  |  |  |
| Oc1cc2c(cc1O)[C@@H](c1ccccc1)CNCC2 | 151 | 2360 | 93 |  |  |
| Oc1cc2c(cc1O)[C@H]1c3ccccc3OC[C@@H]1NCC2 (racemic) | 186 | 44800 | 60 | 570 |  |
| CN1CCc2cc(Cl)c(O)cc2[C@@H](c2ccccc2)C1 | 0.64 |  |  |  |  |
| Oc1cc2c(cc1O)[C@H]1c3ccccc3CN[C@@H]1CC2 (racemic) [DIHYDREXIDINE] |  | 320 | 103 |  |  |
| Oc1cc2c(cc1O)[C@H]1c3ccccc3CC[C@@H]1NCC2 (racemic) | 257 | 8480 | 28 | 438 |  |
| Oc1cc2c(cc1O)[C@H]1c3ccccc3SC[C@@H]1NCC2 (racemic) | 92 | 28000 | 21 | 584 | 1.6 |
